According to ChEMBL document CHEMBL1154198, “Chemical genetics of Plasmodium falciparum” (Nature, 2010):

Columns and labels:
[1] = tested on: Plasmodium falciparum; assay: ST_JUDE: Plasmodium falciparum 3D7 EC50 (uM) as measured by SYBR green dye; assay type: functional, organism-based
[2] = tested on: Plasmodium falciparum; assay: ST_JUDE: Plasmodium falciparum K1 EC50 (uM) as measured by SYBR green dye; assay type: functional, organism-based
[3] = tested on: Plasmodium falciparum; assay: ST_JUDE: Cytotoxicity against Plasmodium falciparum 3D7; assay type: functional, organism-based
Procedure, shortened: (§1)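 Asexual P. falciparum grown in human erythrocytes, exposed to compounds for 72 h, and growth read as the DNA quantity in treated versus control cultures. Dose-response run at 12 concentrations from 10 μM to 5 nM.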

[4] = tested on: Plasmodium falciparum; assay: ST_JUDE: Cytotoxicity against Plasmodium falciparum K1; assay type: functional, organism-based; procedure, shortened: as §1
[5] = tested on: Plasmodium falciparum; assay: ST_JUDE: Cytotoxicity against Plasmodium falciparum V1/S; assay type: functional, organism-based
[6] = tested on: Toxoplasma gondii; assay: ST_JUDE: Growth inhibition of to Toxoplasma gondii, in human U-2OS cells, as measured by luciferase.; assay type: functional, organism-based; conditions: RH, U2OS
Procedure, shortened: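 T. gondii parasites engineered to express luciferase; drug sensitivity read by luminescence.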

[7] = tested on: Trypanosoma brucei; assay: ST_JUDE: Cytotoxicity using luciferase to measure ATP as an indicator of the viability of Trypanosoma brucei; assay type: functional, organism-based
[8] = tested on: Leishmania major; assay: ST_JUDE: Cytotoxicity using Alamar Blue to measure viability of Leishmania major; assay type: functional, organism-based
Procedure, shortened: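 L. major promastigotes; drug susceptibility read with Alamar Blue.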

[9] = ST_JUDE: Cytotoxicity using luciferase to measure ATP as an indicator of the viability of human foreskin fibroblast cells (BJ); assay type: toxicity, cell-based
[10] = ST_JUDE: Cytotoxicity using luciferase to measure ATP as an indicator of the viability of human epithelial hepatocellular carcinoma cells (HepG2); assay type: toxicity, cell-based
[11] = ST_JUDE: Cytotoxicity using luciferase to measure ATP as an indicator of the viability of human epithelial embryonic kidney cells (HEK293); assay type: toxicity, cell-based
[12] = ST_JUDE: Cytotoxicity using luciferase to measure ATP as an indicator of the viability of human Burkitt''s lymphoma lymphoblast cells (Raji); assay type: toxicity, cell-based
[13] = tested on: Plasmodium falciparum; assay: ST_JUDE: Cytotoxicity against Plasmodium falciparum Dd2; assay type: functional, organism-based
[14] = tested on: Plasmodium falciparum; assay: ST_JUDE: Cytotoxicity against Plasmodium falciparum W2; assay type: functional, organism-based
[15] = tested on: Plasmodium falciparum; assay: ST_JUDE: Cytotoxicity against Plasmodium falciparum SB-A6; assay type: functional, organism-based
[16] = tested on: Plasmodium falciparum; assay: ST_JUDE: Cytotoxicity against Plasmodium falciparum D10 transfected with yeast DHOD; assay type: functional, organism-based

Row | SMILES | EC50 [1] | EC50 [2] | EC50 [3] | EC50 [4] | EC50 [5] | EC50 [6] | EC50 [7] | EC50 [8] | EC50 [9] | EC50 [10] | EC50 [11] | EC50 [12] | EC50 [13] | EC50 [14] | EC50 [15] | EC50 [16]
1 | Oc1ccc(Br)cc1CN1CCN(Cc2cccc(F)c2)CC1 | 3.51 µM | 1.3 µM | 1.56 µM | 0.656 µM | 0.723 µM | > 17.4 µM | 25.8 µM | > 13.6 µM | > 31.8 µM | > 31.8 µM | > 31.8 µM | > 31.8 µM | 1.5 µM | 1.74 µM | 1.74 µM | 1.5 µM
2 | CN(C(=O)c1cc2c(s1)-c1ccccc1S(=O)(=O)C2)c1cccc(C(F)(F)F)c1 | 0.744 µM | 1.25 µM | 0.35 µM | 0.356 µM | 0.684 µM | > 22.4 µM | 18.1 µM | > 17.5 µM | > 40.8 µM | > 40.8 µM | > 40.8 µM | > 40.8 µM | 0.335 µM | 0.116 µM | 0.414 µM | 0.431 µM
3 | Cc1ccc(NC(=O)c2c(I)cnn2C)cc1[N+](=O)[O-] | 0.705 µM | 1.05 µM | 0.769 µM | > 11.7 µM | 3.73 µM | > 25.1 µM | > 43.9 µM | > 19.6 µM | > 45.7 µM | > 45.7 µM | > 45.7 µM | > 45.7 µM | 0.822 µM | 0.583 µM | > 11.7 µM | > 11.7 µM
4 | COc1ccc(O)c(CN2CCN(c3cc(C)ccc3C)CC2)c1 | 1.37 µM | 0.488 µM | 2.2 µM | 0.992 µM | 0.659 µM | > 19.4 µM | > 34 µM | > 15.2 µM | > 35.5 µM | > 35.5 µM | > 35.5 µM | > 35.5 µM | 0.741 µM | 0.566 µM | 1.29 µM | 1.23 µM
5 | CCCO/C(O)=C1\C(C)=NC2=C(C(=O)CC(c3ccc(OC)cc3)C2)C1c1ccc([N+](=O)[O-])cc1 (centres undefined) | 0.653 µM | 1.08 µM | 3 µM | 1.07 µM | 1.48 µM | > 24.8 µM | 6.94 µM | > 19.4 µM | > 45.2 µM | > 45.2 µM | > 45.2 µM | > 45.2 µM | 1.6 µM | > 11.6 µM | 1.03 µM | 1.53 µM
6 | CCN1/C(=C/c2cccc[n+]2C)C=Cc2cc(C)ccc21 | 0.439 µM | 0.325 µM | 1.5 µM | 1.89 µM | > 8.27 µM | > 17.6 µM | 7.21 µM | 0.107 µM | > 32.2 µM | > 32.2 µM | > 32.2 µM | > 32.2 µM | 1.7 µM | > 8.27 µM | 2.05 µM | 1.54 µM
7 | CCOC(=O)C1(Cc2ccccc2)CCN(Cc2cccc(OC)c2O)CC1 | 2.29 µM | 1.05 µM | 1.49 µM | 0.645 µM | 0.908 µM | > 20.3 µM | 30.9 µM | > 15.8 µM | > 37 µM | > 37 µM | > 37 µM | > 37 µM | 1.76 µM | 1.43 µM | 3 µM | 2.55 µM
8 | CCCO/C(O)=C1\C(C)=NC2=C(C(=O)CC(c3ccc(OC)cc3)C2)C1c1ccccc1Cl (centres undefined) | 0.713 µM | 0.466 µM | 0.373 µM | 0.16 µM | 0.173 µM | > 22.9 µM | 5.09 µM | > 17.9 µM | > 41.9 µM | > 41.9 µM | > 41.9 µM | > 41.9 µM | 0.301 µM | 0.0889 µM | 0.167 µM | 0.188 µM
9 | Cc1ccc(C2(c3ccc(C)cc3)CC2C(=O)Nc2ccc([N+](=O)[O-])cc2O)cc1 (centres undefined) | 0.658 µM | 0.582 µM | 1.01 µM | 0.741 µM | 1.26 µM | > 21.1 µM | 4.78 µM | > 16.5 µM | 11 µM | 10.7 µM | 11.4 µM | 10.6 µM | 2.09 µM | 1.83 µM | 1.83 µM | 1.6 µM
10 | Cc1cccc(CN2CCC(CNC(=S)Nc3ccc4nc(N5CCN(C)CC5)cc(C)c4c3)CC2)c1 | 0.395 µM | 1.25 µM | 1.14 µM | 0.995 µM | 1.99 µM | > 23.2 µM | 4.8 µM | > 18.1 µM | 9.56 µM | 6.04 µM | 13.6 µM | 22.6 µM | 0.506 µM | 2.23 µM | 0.708 µM | 1.05 µM
11 | Cc1cccc(N2CCN(Cc3ccccc3O)CC2)c1C | 1.07 µM | 0.531 µM | 0.976 µM | 0.355 µM | 0.403 µM | > 17.9 µM | > 31.3 µM | > 14 µM | > 32.7 µM | > 32.7 µM | > 32.7 µM | > 32.7 µM | 0.626 µM | 0.951 µM | 0.0295 µM | 0.813 µM
12 | CO/C(O)=C1\C(C)=NC2=C(C(=O)CC(c3ccc(OC)c(OC)c3)C2)C1c1ccccc1C (centres undefined) | 0.424 µM | 0.117 µM | 0.309 µM | 0.22 µM | 0.254 µM | > 22.7 µM | 17 µM | > 17.7 µM | > 41.4 µM | > 41.4 µM | > 41.4 µM | > 41.4 µM | 0.577 µM | 0.225 µM | 0.176 µM | 0.196 µM
13 | COC(=O)c1ccc(NC(=O)C2c3ccccc3C(=O)N(CC(C)C)C2c2cccs2)cc1 (centres undefined) | 0.998 µM | 1.22 µM | 1.16 µM | 1.52 µM | 1.73 µM | > 21.2 µM | 2.33 µM | > 16.6 µM | > 38.7 µM | > 38.7 µM | > 38.7 µM | > 38.7 µM | 1.25 µM | > 9.94 µM | 2.26 µM | 1.36 µM
14 | Cc1ccc(C2CC(C(F)(F)F)n3nc(C(=O)N4CCN(C(c5ccccc5)c5ccccc5)CC4)cc3N2)cc1 (centres undefined) | 0.668 µM | 10.4 µM | 1.12 µM | > 11 µM | > 11 µM | > 23.4 µM | 5.41 µM | > 18.3 µM | > 42.7 µM | > 42.7 µM | > 42.7 µM | > 42.7 µM | 1.37 µM | > 11 µM | 0.448 µM | > 11 µM
15 | COc1ccc(C2CC3=NC(C)=C(C(=O)OC(C)C)C(c4ccccc4Cl)C3=C(O)C2)cc1OC (centres undefined) | 0.0358 µM | 0.0178 µM | 0.087 µM | 0.0538 µM | 0.0876 µM | 14.6 µM | 6.77 µM | > 17.6 µM | > 41.2 µM | > 41.2 µM | > 41.2 µM | > 41.2 µM | 0.0582 µM | 0.0406 µM | 0.035 µM | 0.0455 µM
16 | CCOc1ccc(N(C(C)=O)C2=C(N3CCOCC3)C(=O)c3ccccc3C2=O)cc1 | 0.0547 µM | 0.221 µM | 0.069 µM | 0.1 µM | 0.0515 µM | 5.19 µM | 2.96 µM | > 15.9 µM | 9.6 µM | 6 µM | 13.1 µM | 4.57 µM | 0.487 µM | 1.88 µM | 0.0584 µM | 0.0266 µM
17 | COc1ccc(Nc2cc(C)nc(Nc3ccc(NS(=O)(=O)c4ccc(OC)cc4)cc3)n2)cc1 | 0.743 µM | > 15 µM | 1.03 µM | > 12.9 µM | > 12.9 µM | > 27.6 µM | 5.79 µM | 0.175 µM | > 50.3 µM | 17.4 µM | 30.6 µM | 14.3 µM | 1.23 µM | > 12.9 µM | 0.546 µM | 1.69 µM
18 | CC(=O)c1cccc(NC(=O)C2c3ccccc3C(=O)N(CC(C)C)C2c2cccs2)c1 (centres undefined) | 0.196 µM | 0.284 µM | 0.363 µM | 0.357 µM | 0.371 µM | > 23.7 µM | 5.85 µM | > 18.5 µM | > 43.2 µM | > 43.2 µM | > 43.2 µM | > 43.2 µM | 0.392 µM | > 11.1 µM | 0.414 µM | 0.411 µM
19 | CC(C)CN1C(=O)c2ccccc2C(C(=O)Nc2ccc(F)c(Cl)c2)C1c1cccs1 (centres undefined) | 0.0897 µM | 0.173 µM | 0.378 µM | 0.421 µM | 1.68 µM | > 23.2 µM | 2.62 µM | > 18.1 µM | > 42.3 µM | 38.1 µM | > 42.3 µM | > 42.3 µM | 0.421 µM | 0.152 µM | 1.39 µM | 1.31 µM
